SR-BI DiI inh: blocks mouse SR-BI lipid uptake from DiI-HDL; ldlA[mSR-BI] CHO cells, DiI-HDL uptake fluorescence, 3 h; Q61009; inhibition, % at 12.5 µM; 320,000 tested, 0.96% active;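 active means mean replicate inhibition of at least 70% and a set share of replicates each scoring 70 or more; inconclusive means meets just one of the two criteria; inactive means fails both criteria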
Target sequence (Q61009 whole entry, looked up): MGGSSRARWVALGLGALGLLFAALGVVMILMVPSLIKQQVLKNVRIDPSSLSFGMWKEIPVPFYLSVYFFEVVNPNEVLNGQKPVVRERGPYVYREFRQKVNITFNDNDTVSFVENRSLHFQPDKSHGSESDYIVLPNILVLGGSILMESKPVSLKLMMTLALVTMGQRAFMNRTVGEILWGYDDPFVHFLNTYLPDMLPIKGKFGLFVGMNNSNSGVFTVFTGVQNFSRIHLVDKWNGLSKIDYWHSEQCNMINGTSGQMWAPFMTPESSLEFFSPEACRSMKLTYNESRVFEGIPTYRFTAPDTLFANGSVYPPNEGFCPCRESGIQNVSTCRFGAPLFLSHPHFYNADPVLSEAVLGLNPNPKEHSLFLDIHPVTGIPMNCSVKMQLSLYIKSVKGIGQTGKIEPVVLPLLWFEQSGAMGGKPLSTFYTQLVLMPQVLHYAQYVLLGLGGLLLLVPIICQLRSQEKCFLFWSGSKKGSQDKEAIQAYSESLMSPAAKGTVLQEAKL
C2C12 statin: suppression of simvastatin myotoxicity; C2C12 myotubes + simvastatin, ATP luminescence, 48 h; scaled: DMSO 0, geranylgeraniol control 100; AID 602340; rescue of ATP level, % at 7.49 µM; 330,000 tested, 0.78% active;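 active means mean ATP rescue above about 67%, or every replicate alone reaching that limit, limit read from the data, passing the limit was not always enough; inconclusive means no clear call, values can overlap the other calls; inactive means mean under the limit and some replicate under it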;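 further: myotubes were challenged with 10 µM simvastatin during compound exposure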
SR-BI uptake up: SR-BI HDL lipid transfer activation | 320,000 tested, 0.096% active | CHO ldlA[mSR-BI] cells, DiI-HDL uptake fluorescence, 3 h; 100 = double the neutral-control signal | AID 504775 | activation, % at 12.5 µM;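 active means mean replicate activation of at least 60% and every replicate at or above 60%; inconclusive means mean or all-replicate condition met, but not both; inactive means mean below 60% and not all replicates reaching 60%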
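System: LDL receptor-deficient CHO ldlA cells overexpressing murine SR-BI | Timing: 3 h uptake period with compound, 37 °C | Medium: HEPES-buffered (25 mM, pH 7.4) F12 plus 0.5% BSA | Dosing: Single-point compound dose | Signal: Bottom-read fluorescence, 550/595 nm | Read-out: Retained DiI signal reflecting DiI-HDL uptake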
Vif inh: blocks HIV Vif function; HEK293T cells, Vif self-association by quenched fluorescence, imaging, 24 h; inhibition, % at 7.49 µM; 340,000 tested, 0.35% active; in the data active means inhibition above about 50%, passing the limit was not always enough; inconclusive means no clear call, values can overlap the other calls; inactive means below about 31%
Of the large screens only hits and unclear results are named; the others gave an inactive call. A selection: hits, their analogues and other compounds. The true share with any hit is near 1.7%.

O=C(N[C@@H]1CC[C@H](CCNS(=O)(=O)c2ccc(F)cc2)O[C@H]1CO)C1CCCC1	none (no result: SR-BI DiI inh, SR-BI uptake up, Vif inh)
O=C(CN1CCN(CCOCCO)CC1)N1c2ccccc2Sc2ccc(Cl)cc21	C2C12 statin 108
CNC[C@H]1Oc2c(NC(=O)Nc3ccc(C(F)(F)F)cc3)cccc2C(=O)N([C@@H](C)CO)C[C@@H]1C	none (no result: SR-BI DiI inh, SR-BI uptake up, Vif inh)
COc1ccc(-n2nc(C(=O)NCC(=O)Nc3cc(Cl)c(OC)cc3OC)c3ccccc3c2=O)cc1	SR-BI DiI inh 84.3
CC(C)NC(=O)N1C[C@H]2[C@@H](c3ccccc31)[C@@H](CO)N2C(=O)c1ccncc1	none (no result: SR-BI DiI inh, SR-BI uptake up, Vif inh)
C[C@H](CO)N1C[C@H](C)[C@H](CN(C)C(=O)C2CC2)Oc2ncc(-c3ccccc3F)cc2C1=O	none (no result: SR-BI DiI inh, SR-BI uptake up, Vif inh)
CC1CCc2c(sc(NC(=O)c3ccc(-c4ccccc4[N+](=O)[O-])o3)c2C#N)C1 (configuration not stated)	SR-BI DiI inh 90
CCOC(=O)C1=C(C)N(CCO)C(=O)NC1c1ccccc1 (configuration not stated)	Vif inh 63
CCOC(=O)N1CCC(NC(=O)c2cc(C)c3c(C)nn(-c4ccccc4)c3n2)CC1	C2C12 statin 118
COc1ccc(N2CCN(Cc3nc4c(c(=O)n(C)c(=O)n4C)n3CCc3ccccc3)CC2)cc1	none
COc1ccccc1-c1cccc2nccn12	Vif inh 67 (no result: SR-BI DiI inh, SR-BI uptake up)
NS(=O)(=O)c1ccc(NC(=O)c2ccc3c(c2)CCN3S(=O)(=O)c2ccccc2)cc1	none
Cc1cc(C)c2nc(NNC(=O)c3ccc(S(=O)(=O)N4CCCC(C)C4)cc3)sc2c1 (configuration not stated)	SR-BI DiI inh 115
Cc1ccc(CNCCCSc2ncccn2)cc1	Vif inh 60
COc1ccc(CNc2ncnc3cc(OC)c(OC)cc23)cc1	C2C12 statin 111
[O-][n+]1onc2c1CCc1c-2nc(-c2ccccc2)n1OCc1ccccc1	SR-BI DiI inh 79.7
CNC[C@H]1Oc2ccc(NC(=O)Nc3c(C)noc3C)cc2C(=O)N([C@@H](C)CO)C[C@H]1C	none (no result: SR-BI DiI inh, SR-BI uptake up, Vif inh)
CCOC(=O)c1c(-c2ccc(C)cc2)csc1NC(=O)/C(C#N)=C/c1ccc(O)c(OC)c1	none (no result: C2C12 statin)
COc1cc(/C=N/NC(=O)C(=O)/C=C2\NC3(CCCC3)Cc3ccccc32)ccc1O	SR-BI DiI inh inconclusive (no result: C2C12 statin)
CC1CCCCC1NC(=O)CCNC(=O)N1CC(=O)Nc2ccccc21 (configuration not stated)	C2C12 statin 119.1
Cc1onc(-c2ccccc2)c1C(=O)Nc1sc2c(c1C#N)CCC(C)C2 (configuration not stated)	SR-BI DiI inh 72
CNC(=S)N/N=C/c1cn(CCOc2ccc(OC)cc2)c2ccccc12	SR-BI DiI inh 78 (no result: C2C12 statin)
O=C(Nc1ccc(-c2csc(Nc3ccc(Cl)cc3)n2)cc1)c1cc([N+](=O)[O-])cc(C(F)(F)F)c1	SR-BI DiI inh 106
C[C@H]1CN([C@@H](C)CO)C(=O)c2cc(NS(=O)(=O)c3cccs3)ccc2O[C@H]1CN(C)S(=O)(=O)c1ccc(Cl)cc1	none (no result: SR-BI DiI inh, SR-BI uptake up, Vif inh)
C/C(=N\NC(=O)CNc1ccccc1Cl)C(C)(C)C	C2C12 statin 72.2
C=CCn1c(=O)c(C(=O)Nc2cccnc2)c(O)c2ccccc21	C2C12 statin 96
COc1ccc(NC(=O)N(C)C[C@H]2Oc3c(NS(=O)(=O)c4cccs4)cccc3C(=O)N([C@H](C)CO)C[C@@H]2C)cc1	none
C[C@H]1CN([C@@H](C)CO)C(=O)c2cccc(NS(=O)(=O)c3cccs3)c2O[C@H]1CN(C)C(=O)Nc1ccc(C(F)(F)F)cc1	none (no result: SR-BI DiI inh, SR-BI uptake up, Vif inh)
Fc1ccc(CNC(=S)Nc2ccc(Cl)cc2)cc1	none
Cn1c(CCN2CCCCC2)nc2cc(NC(=O)Nc3ccccc3)ccc21	C2C12 statin 116.3
CS(=O)(=O)N1[C@@H]2Cn3c(ccc(-c4cccc(F)c4)c3=O)[C@H]1[C@@H](C(=O)N1CCOCC1)[C@@H]2CO	none (no result: SR-BI DiI inh, SR-BI uptake up, Vif inh)
C[C@@H]1CN([C@@H](C)CO)C(=O)c2cc(NS(=O)(=O)c3ccc(Cl)cc3)ccc2O[C@@H](C)CCCCO[C@H]1CN(C)C(=O)Nc1cccc2ccccc12	none (no result: SR-BI DiI inh, SR-BI uptake up, Vif inh)
C[C@@H]1CN([C@H](C)CO)C(=O)Cc2cc(NS(=O)(=O)c3cn(C)cn3)ccc2O[C@H]1CN(C)Cc1ccc2c(c1)OCO2	none (no result: SR-BI DiI inh, SR-BI uptake up, Vif inh)
COc1ccc(C(=O)NCC(=O)OCc2ccc(Cl)cc2Cl)cc1OC	none
Cc1c(NC(=O)CSc2ccccn2)c(=O)n(-c2ccccc2)n1C	C2C12 statin 111
CCCCN1C(=S)SC(C)(C)C1/[N+]([O-])=C/c1cccnc1 (configuration not stated)	C2C12 statin 98
COC(=O)c1[nH]c2c(c1C)C(=O)CC(c1cc(OC)ccc1OC)C2 (configuration not stated)	none
COCCOC(=O)C1=C(C)NC(=S)NC1/C=C/c1ccccc1 (configuration not stated)	none (no result: C2C12 statin)
Cc1ccc(S(=O)(=O)N(C)C[C@H]2OCCCC[C@H](C)Oc3ccc(NS(=O)(=O)c4ccc(F)cc4)cc3C(=O)N([C@@H](C)CO)C[C@H]2C)cc1	none (no result: SR-BI DiI inh, SR-BI uptake up, Vif inh)
COCC(C)N1CC(O)=C(c2nc(-c3ccc(Cl)cc3)cs2)C1=N (configuration not stated)	SR-BI DiI inh 82 (no result: C2C12 statin)
CNC[C@@H]1OCCCC[C@H](C)Oc2ccc(NS(=O)(=O)c3ccc(OC)cc3)cc2C(=O)N([C@@H](C)CO)C[C@@H]1C	none (no result: SR-BI DiI inh, SR-BI uptake up, Vif inh)
CN(C)C(=O)C[C@@H]1C[C@@H]2c3cc(NC(=O)Nc4ccccc4F)ccc3O[C@@H]2[C@H](CO)O1	none (no result: SR-BI DiI inh, SR-BI uptake up, Vif inh)
COCCNC(=O)CSc1nc2ccccc2c2nc(C)nn12	C2C12 statin 124 (no result: Vif inh)
Cc1c(C(=O)c2ccc(Cl)c(Cl)c2)cnc2cc3c(cc12)OCO3	SR-BI uptake up 68.6
COc1cccc(NC(=O)N2C[C@@H](O)COC[C@H]3O[C@@H](CC(=O)NC4Cc5ccccc5C4)CC[C@@H]32)c1	none (no result: SR-BI DiI inh, SR-BI uptake up, Vif inh)
CNC(=O)c1ccsc1NC(=O)c1ccc(S(=O)(=O)N2CCCc3ccccc32)cc1	C2C12 statin 76
Cc1cc(C(=O)Nc2cccc3c2O[C@@H](CN(C)C(=O)Nc2c(C)noc2C)[C@H](C)CN([C@@H](C)CO)C3=O)n(C)n1	none (no result: SR-BI DiI inh, SR-BI uptake up, Vif inh)
Cc1ccc(S(=O)(=O)NCC[C@H]2CC[C@@H](NC(=O)c3cccnc3)[C@@H](CO)O2)cc1	none (no result: SR-BI DiI inh, SR-BI uptake up, Vif inh)
Cc1cccc(-c2ccc([C@H]3[C@@H](CO)N4CCCCN(C(=O)c5ccc6c(c5)OCO6)C[C@@H]34)cc2)c1	C2C12 statin 69 (no result: SR-BI DiI inh, SR-BI uptake up, Vif inh)
C[C@H]1CN([C@@H](C)CO)S(=O)(=O)c2ccc(Br)cc2O[C@@H]1CN(C)S(=O)(=O)c1ccc(F)cc1	C2C12 statin 87.5 (no result: SR-BI DiI inh, SR-BI uptake up, Vif inh)
NS(=O)(=O)c1ccc(CCNCC(=O)N2CCC(Cc3ccccc3)CC2)cc1	C2C12 statin 85
C=CC[C@@H](CC(=O)N(CCO)Cc1ccccc1)C(=O)N[C@H](COC(=O)[C@@H](CC=C)Cc1ccc(F)cc1)C(C)(C)C	Vif inh 55
Cn1cnc(S(=O)(=O)N2C[C@H](O)COC[C@@H]3O[C@H](CC(=O)N4CCN(c5ccccc5)CC4)CC[C@H]32)c1	none (no result: SR-BI DiI inh, SR-BI uptake up, Vif inh)
Cc1noc(C)c1NC(=O)N1C[C@@H](O)COC[C@@H]2O[C@H](CC(=O)N3CCc4ccccc4C3)CC[C@H]21	none (no result: SR-BI DiI inh, SR-BI uptake up, Vif inh)
COc1ccc2c(c1)C1NC(=S)NC(C)(O2)C1C(=O)Nc1ccc(Cl)cc1 (configuration not stated)	SR-BI DiI inh 80 (no result: C2C12 statin)
CCC(C)Sc1ccc([C@@H]2[C@@H]3C(=O)N(CC)C(=O)[C@@H]3[C@]3(C(=O)OC)CCCCN23)cc1OC (some centres not stated)	C2C12 statin 138
CO[C@H]1CN(C)C(=O)c2cc(NC(=O)C3CCOCC3)ccc2OC[C@H](C)N(C(C)=O)C[C@H]1C	none (no result: SR-BI DiI inh, SR-BI uptake up, Vif inh)
COc1ccccc1CNC(=O)C[C@H]1CC[C@@H]2[C@@H](COc3ccc(NC(=O)Nc4ccc(F)c(F)c4)cc3C(=O)N2C)O1	none (no result: SR-BI DiI inh, SR-BI uptake up, Vif inh)
